Test results reported in ChEMBL document CHEMBL3808334, “Synthesis and in vitro evaluation of novel triazine analogues as anticancer agents and their interaction studies with bovine serum albumin” (Eur J Med Chem, 2016).

Experiments:
Type in all cases: functional
[1] = Growth inhibition of human OVCAR3 cells assessed as cell growth at 10^-4 M incubated for 48 hrs by sulforhodamine B assay; settings: OVCAR-3, 48 h, read-out: Activity
[2] = test system: SK-MEL-2; assay: Growth inhibition of human SK-MEL-2 cells assessed as cell growth at 10^-5 M incubated for 48 hrs by sulforhodamine B assay; settings: SK-MEL-2, 48 h, read-out: Activity
[3] = Growth inhibition of human UO31 cells assessed as cell growth at 10^-5 M incubated for 48 hrs by sulforhodamine B assay; settings: UO-31, 48 h, read-out: Activity
[4] = Growth inhibition of human OVCAR5 cells assessed as cell growth at 10^-6 M incubated for 48 hrs by sulforhodamine B assay; settings: OVCAR-5, 48 h, read-out: Activity
[5] = Growth inhibition of human Caki1 cells incubated for 48 hrs by sulforhodamine B assay; settings: CAKI-1, 48 h; for CC50: read-out: pLC50 (the source's name) (converted)
Outline: (§1)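 Cells seeded at 5,000–40,000/well according to doubling time and preincubated 24 h at 37 °C, 5% CO2. Time-zero plates were TCA-fixed. DMSO concentrate was diluted in medium with 50 µg/ml gentamicin to give five concentrations (10-fold or ½ log steps), then exposed 48 h. Cells were TCA-fixed, stained with 0.4% SRB and read at 515 nm. Percent growth was taken against time-zero and control; GI50, TGI and LC50 derived.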

[6] = test system: EKVX; assay: Growth inhibition of human EKVX cells assessed as cell growth at 10^-4 M incubated for 48 hrs by sulforhodamine B assay; settings: read-out: Activity; outline: as §1
[7] = test system: NCI-H322M; assay: Growth inhibition of human NCI-H322M cells assessed as cell growth at 10^-8 M incubated for 48 hrs by sulforhodamine B assay; settings: read-out: Activity
[8] = Growth inhibition of human OVCAR5 cells assessed as cell growth at 10^-7 M incubated for 48 hrs by sulforhodamine B assay; settings: OVCAR-5, 48 h, read-out: Activity
[9] = Growth inhibition of human UACC62 cells assessed as cell growth at 10^-7 M incubated for 48 hrs by sulforhodamine B assay; settings: UACC-62, 48 h, read-out: Activity
[10] = test system: Malme-3M; assay: Growth inhibition of human MALME-3M cells incubated for 48 hrs by sulforhodamine B assay
Outline: (§2)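 Cells were plated at 5,000–40,000 per well according to doubling time and preincubated 24 h at 37 °C in 5% CO2; time-zero plates were then TCA-fixed. Five concentrations (10-fold or ½-log dilutions, DMSO stock) were incubated 48 h. Cells were TCA-fixed, stained with 0.4% SRB and read at 515 nm. GI50 was taken where [(Ti−Tz)/(C−Tz)]×100 = 50.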

[11] = Growth inhibition of human UACC62 cells incubated for 48 hrs by sulforhodamine B assay; settings: UACC-62, 48 h; outline: as §2
[12] = test system: NCI-H322M; assay: Growth inhibition of human NCI-H322M cells assessed as cell growth at 10^-5 M incubated for 48 hrs by sulforhodamine B assay; settings: read-out: Activity
[13] = Growth inhibition of human BT549 cells assessed as cell growth at 10^-4 M incubated for 48 hrs by sulforhodamine B assay; settings: BT-549, 48 h, read-out: Activity
Outline: (§3)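 Five-dose assay: five concentrations from 10-fold or ½-log serial dilutions. Cells are plated at 5,000–40,000 per well according to doubling time, grown 24 h, then exposed 48 h at 37 °C, 5% CO₂. Fixed with cold 50% TCA (final addition) for 60 min at 4 °C and stained with 0.4% SRB in 1% acetic acid. Bound dye is solubilized in 10 mM Tris base and read at 515 nm. GI₅₀ is where [(Ti−Tz)/(C−Tz)]×100 = 50, with a time-zero plate as Tz.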

[14] = Growth inhibition of human RXF393 cells assessed as cell growth at 10^-7 M incubated for 48 hrs by sulforhodamine B assay; settings: RXF 393, 48 h, read-out: Activity
[15] = Growth inhibition of human SF295 cells assessed as cell growth at 10 uM incubated for 48 hrs by sulforhodamine B assay; settings: SF-295, 48 h, read-out: Activity
[16] = Growth inhibition of human Hs 578T cells assessed as cell growth at 10^-4 M incubated for 48 hrs by sulforhodamine B assay; settings: read-out: Activity
[17] = Growth inhibition of human SF539 cells assessed as cell growth at 10^-4 M incubated for 48 hrs by sulforhodamine B assay; settings: SF-539, 48 h, read-out: Activity
[18] = Growth inhibition of human OVCAR3 cells assessed as cell growth at 10^-7 M incubated for 48 hrs by sulforhodamine B assay; settings: OVCAR-3, 48 h, read-out: Activity
[19] = Growth inhibition of human UACC62 cells assessed as cell growth at 10^-4 M incubated for 48 hrs by sulforhodamine B assay; settings: UACC-62, 48 h, read-out: Activity
[20] = test system: A498; assay: Growth inhibition of human A498 cells assessed as cell growth at 10^-7 M incubated for 48 hrs by sulforhodamine B assay; settings: A498, 48 h, read-out: Activity; outline: as §3
[21] = Growth inhibition of human SF268 cells incubated for 48 hrs by sulforhodamine B assay; settings: SF-268, 48 h; outline: as §2
[22] = test system: KM12; assay: Growth inhibition of human KM12 cells assessed as cell growth at 10^-6 M incubated for 48 hrs by sulforhodamine B assay; settings: KM12, 48 h, read-out: Activity
[23] = Growth inhibition of human UO31 cells assessed as cell growth at 10^-8 M incubated for 48 hrs by sulforhodamine B assay; settings: UO-31, 48 h, read-out: Activity
[24] = Growth inhibition of human DU145 cells assessed as cell growth at 10^-6 M incubated for 48 hrs by sulforhodamine B assay; settings: DU-145, 48 h, read-out: Activity; outline: as §1
[25] = Growth inhibition of human HL-60(TB) cells assessed as cell growth at 10 uM incubated for 48 hrs by sulforhodamine B assay; settings: HL-60, 48 h, read-out: Activity
[26] = test system: MDA-MB-231; assay: Growth inhibition of human MDA-MB-231 cells assessed as cell growth at 10^-6 M incubated for 48 hrs by sulforhodamine B assay; settings: MDA-MB-231, 48 h, read-out: Activity
[27] = test system: A498; assay: Growth inhibition of human A498 cells assessed as cell growth at 10^-4 M incubated for 48 hrs by sulforhodamine B assay; settings: A498, 48 h, read-out: Activity; outline: as §3
[28] = test system: M14; assay: Growth inhibition of human M14 cells assessed as cell growth at 10^-6 M incubated for 48 hrs by sulforhodamine B assay; settings: M14, 48 h, read-out: Activity
[29] = read-out: LC50 (the source's name)
[30] = read-out: pLC50 (the source's name) (converted)

`c1ccc(-c2nc(Nc3ccc(-c4nc5ccccc5[nH]4)cc3)nc(N3CCOCC3)n2)cc1` showed a growth at 100 µM [1] of -100%, a growth at 10 µM [2] of -85% and a growth at 10 µM [3] of -78%. The growth at 1 µM [4] was 112%, the LC50 [5] was 5.06 µM and the GI50 ([5]; read-out: GI50) was 1.28 µM. It also gave a TGI ([5]; read-out: TGI) of 2.54 µM, a GI50 ([5]; read-out: pGI50 (converted)) of 1.29 µM and a CC50 [5] of 5.01 µM. For the same compound, the TGI ([5]; read-out: pTGI (converted)) was 2.57 µM, the growth at 100 µM [6] was -66% and the growth at 0.01 µM [7] was 95%. The growth at 0.1 µM [8] was 99%, the growth at 0.1 µM [9] was 97% and the GI50 ([10]; read-out: GI50) was 2 µM. The CC50 [10, 29] was 7.42 µM, the TGI ([10]; read-out: TGI) was 3.85 µM and the GI50 ([10]; read-out: pGI50 (converted)) was 2 µM. It also gave a CC50 [10, 30] of 7.41 µM, a TGI ([10]; read-out: pTGI (converted)) of 3.89 µM and a GI50 ([11]; read-out: GI50) of 1.66 µM. For the same compound, the CC50 [11, 29] was 7.29 µM, the TGI ([11]; read-out: TGI) was 3.48 µM and the GI50 ([11]; read-out: pGI50 (converted)) was 1.66 µM. The CC50 [11, 30] was 7.24 µM, the TGI ([11]; read-out: pTGI (converted)) was 3.47 µM and the growth at 10 µM [12] was -79%. The growth at 100 µM [13] was -80%, the growth at 0.1 µM [14] was 96% and the growth at 10 µM [15] was -76.4%. It also gave a growth at 100 µM [16] of -43%, a growth at 100 µM [17] of -90% and a growth at 0.1 µM [18] of 98%. The growth at 100 µM [19] was -75%, the growth at 0.1 µM [20] was 84% and the GI50 ([21]; read-out: GI50) was 1.64 µM. The CC50 [21, 29] was 6.39 µM, the TGI ([21]; read-out: TGI) was 3.24 µM and the GI50 ([21]; read-out: pGI50 (converted)) was 1.62 µM. It also gave a CC50 [21, 30] of 6.46 µM, a TGI ([21]; read-out: pTGI (converted)) of 3.24 µM and a growth at 1 µM [22] of 85%. The growth at 0.01 µM [23] was 82%, the growth at 1 µM [24] was 63% and the growth at 10 µM [25] was -32.7%. It also gave a growth at 1 µM [26] of 63%, a growth at 100 µM [27] of -100% and a growth at 1 µM [28] of 69%.
For `Clc1ccc(-c2nc(Nc3ccc(-c4nc5ccccc5[nH]4)cc3)nc(N3CCOCC3)n2)cc1`, the growth at 100 µM [1] was -71%, the growth at 10 µM [2] was -87% and the growth at 10 µM [3] was -86%. The growth at 1 µM [4] was 32%, the LC50 [5] was 5.23 µM and the GI50 ([5]; read-out: GI50) was 1.41 µM. The TGI ([5]; read-out: TGI) was 2.72 µM, the GI50 ([5]; read-out: pGI50 (converted)) was 1.41 µM and the CC50 [5] was 5.25 µM. It also gave a TGI ([5]; read-out: pTGI (converted)) of 2.69 µM, a growth at 100 µM [6] of -15% and a growth at 0.01 µM [7] of 96%. For the same compound, the growth at 0.1 µM [8] was 92%, the growth at 0.1 µM [9] was 93% and the GI50 ([10]; read-out: GI50) was 2.1 µM. The TGI ([10]; read-out: TGI) was 3.86 µM, the GI50 ([10]; read-out: pGI50 (converted)) was 2.09 µM and the TGI ([10]; read-out: pTGI (converted)) was 3.89 µM. The GI50 ([11]; read-out: GI50) was 0.196 µM, the TGI ([11]; read-out: TGI) was 0.432 µM and the GI50 ([11]; read-out: pGI50 (converted)) was 0.195 µM. The TGI ([11]; read-out: pTGI (converted)) was 0.437 µM, the growth at 10 µM [12] was -80% and the growth at 100 µM [13] was -13%. It also gave a growth at 0.1 µM [14] of 106%, a growth at 10 µM [15] of -94.4% and a growth at 100 µM [16] of -7%. It also gave a growth at 100 µM [17] of -38%, a growth at 0.1 µM [18] of 97% and a growth at 100 µM [19] of -13%. The growth at 0.1 µM [20] was 82%, the GI50 ([21]; read-out: GI50) was 0.311 µM and the TGI ([21]; read-out: TGI) was 1.08 µM. It also gave a GI50 ([21]; read-out: pGI50 (converted)) of 0.309 µM, a TGI ([21]; read-out: pTGI (converted)) of 1.07 µM and a growth at 1 µM [22] of 14%. For the same compound, the growth at 0.01 µM [23] was 79%, the growth at 1 µM [24] was 26% and the growth at 10 µM [25] was -81.4%. For the same compound, the growth at 1 µM [26] was -55%, the growth at 100 µM [27] was -48% and the growth at 1 µM [28] was 18%.
